Results on 1 compound are retold here after ChEMBL document CHEMBL3763111, “Identification of a diverse indole-2-carboxamides as a potent antileishmanial chemotypes” (Eur J Med Chem, 2016).

Data set [1] in a line: Cytotoxicity against African green monkey Vero cells after 72 hrs by MTT assay. Format: cell-based. The conditions noted are these: chlorocebus sabaeus. In a few lines:
(§1)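 Vero or J-774A.1 cells (1 x 10^5 cells/mL) exposed to 7 concentrations starting from 400 µM for 72 h. MTT (5 mg/mL stock) then added for 2 h at 37°C. Formazan dissolved in DMSO; absorbance read at 544 nm. CC50 estimated per Huber & Koella; mean ± SD of two independent assays in duplicate.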
For orientation: Formazan colour is commonly taken as a measure of viable cells.

Data set [2] has as its system Leishmania donovani. Put plainly: Antileishmanial activity against Leishmania donovani MHOM/IN/80/Dd8 amastigotes infected in mouse J774A.1 cells incubated for 72 hrs by luminometric analysis. Format: functional, organism-based. The conditions noted are these: MHOM/IN/80/Dd8, J774.A1, 72 h. The essentials: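 Macrophages seeded at 4 x 10^4/mL in RPMI-1640 with 10% FCS for 24 h, then infected with stationary-phase promastigotes (4 x 10^5/mL) for 24 h. Free parasites washed off. Compounds added as 7-point two-fold dilutions from 40 µM; 72 h at 37°C. Read-out was Steady Glo luminescence. IC50 from four-parameter Hill fit; two independent assays in duplicate.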

Data set [3] is described as follows: Selectivity index, ratio of CC50 for African green monkey Vero cells to IC50 for Leishmania donovani MHOM/IN/80/Dd8 amastigotes infected in mouse J774A.1 cells. Format: functional. In a few lines:
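Ratio of Vero-cell MTT CC50 to IC50 against intracellular amastigotes, both measured in this work.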

A short description of data set [4]: Cytotoxicity against mouse J774A.1 cells after 72 hrs by MTT assay. Format: cell-based, J774.A1. The essentials: as §1
Data set [5] has as its system Leishmania donovani. In words: Potency index, ratio of IC50 for miltefosine to IC50 for test compound against Leishmania donovani MHOM/IN/80/Dd8 amastigotes infected in mouse J774A.1 cells. Format: functional.
In data set [6] the test system is Leishmania donovani. Put plainly: Antileishmanial activity against amastigote stage of Leishmania donovani MHOM/IN/80/Dd8 infected in golden hamster at 50 mg/kg/day, ip administered for 5 days measured on day 7 of last dose by Geimsa staining method. Format: functional. The conditions noted are these: MHOM/IN/80/Dd8, ip. The essentials: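 Inbred golden hamsters (40–45 g) infected intracardially with 1x10^7 amastigotes; only animals with +1 infection at 15-day spleen biopsy used. Five to six per group. Aqueous compound given ip at 50 mg/kg/day for 5 days, starting 2 days after biopsy. Splenic biopsy on day 7 after last dose, Giemsa-stained. Percent inhibition by formula relative to initial and untreated-control counts; pooled from at least two experiments.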

A further data set deals with Syrian golden hamster. Put plainly: Toxicity in golden hamster infected with amastigote stage of Leishmania donovani MHOM/IN/80/Dd8 assessed as abnormality in behaviour at 50 mg/kg/day, ip administered for 5 days. The conditions noted are these: in vivo, 120 h. Format: organism-based, Mesocricetus auratus.
Data set [7] relates to Leishmania donovani. In words: Antileishmanial activity against promastigote stage of Leishmania donovani MHOM/IN/80/Dd8 assessed as apoptotic cells at IC50 after 12 hrs by annexin V-FITC/propidium iodide double staining-based flow cytometric analysis. Format: functional. Background: Flow cytometry measures light scatter and fluorescence of single cells or particles in a stream.

Data set [8] deals with Leishmania donovani. In words: Antileishmanial activity against promastigote stage of Leishmania donovani MHOM/IN/80/Dd8 assessed as apoptotic cells at IC50 after 24 hrs by annexin V-FITC/propidium iodide double staining-based flow cytometric analysis. Format: functional.
In data set [9] the test system is Leishmania donovani. In words: Antileishmanial activity against promastigote stage of Leishmania donovani MHOM/IN/80/Dd8 assessed as apoptotic cells at IC50 after 48 hrs by annexin V-FITC/propidium iodide double staining-based flow cytometric analysis. Format: functional.
Data set [10] has as its system Leishmania donovani. Put plainly: Antileishmanial activity against promastigote stage of Leishmania donovani MHOM/IN/80/Dd8 assessed as apoptotic cells at IC50 after 72 hrs by annexin V-FITC/propidium iodide double staining-based flow cytometric analysis. Format: functional.
The nature of data set [11]: Cmax in Sprague-Dawley rat at 50 mg/kg administered as single dose via oral gavage after 0.5 to 48 hrs by RP-HPLC analysis. The arrangement: dose 50 mg/kg, route oral. To be noted: in vivo. Format: ADME, organism-based. In a few lines: (§2)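 Single 50 mg/kg oral gavage dose to conscious male Sprague-Dawley rats (250 ± 25 g) after a 12–16 h overnight fast. Blood drawn at 0.5–48 h; serum separated and held at -80°C. Quantified by isocratic RP-HPLC (C18; 0.01M ammonium acetate/acetonitrile 35:65), LLOQ 25 ng/ml. Three rats; parameters derived noncompartmentally from mean serum concentrations.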

A short description of data set [12]: Tmax in Sprague-Dawley rat at 50 mg/kg administered as single dose via oral gavage by RP-HPLC analysis. Format: ADME, organism-based. To be noted: in vivo. The essentials:
as §2

A short description of data set [13]: AUC(last) in Sprague-Dawley rat at 50 mg/kg administered as single dose via oral gavage after 0.5 to 48 hrs by RP-HPLC analysis. The arrangement: dose 50 mg/kg, time 0 - last, route oral. Format: ADME, organism-based. The conditions noted are these: in vivo. The essentials:
as §2

Data set [14] in a line: Mean residence time in Sprague-Dawley rat at 50 mg/kg administered as single dose via oral gavage by RP-HPLC analysis. Format: ADME, organism-based. The conditions noted are these: in vivo. The essentials: as §2
Another data set concerns Rattus norvegicus. Put plainly: Volume of distribution at steady state in Sprague-Dawley rat at 50 mg/kg administered as single dose via oral gavage after 0.5 to 48 hrs by RP-HPLC analysis. Format: ADME, organism-based. To be noted: in vivo. The essentials:
as §2

A short description of data set [15]: Clearance in Sprague-Dawley rat at 50 mg/kg administered as single dose via oral gavage after 0.5 to 48 hrs by RP-HPLC analysis. Format: ADME, organism-based. The conditions noted are these: in vivo. In a few lines: as §2
A short description of data set [16]: Oral availability in Sprague-Dawley rat at 50 mg/kg via gavage after 0.5 to 48 hrs by RP-HPLC analysis. Format: ADME, organism-based. To be noted: in vivo. The essentials:
as §2

Data set [17] can be described thus: Cmax in Sprague-Dawley rat at 5 mg/kg, iv after 0.083 to 48 hrs by RP-HPLC analysis. Format: ADME, organism-based. The arrangement: dose 5 mg/kg, route intravenous. To be noted: in vivo. In a few lines:
(§3)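 Male Sprague-Dawley rats (250 ± 25 g), conscious, given a single 5 mg/kg dose into the femoral vein. The dose was a 10 mg/ml solution in DMSO/ethanol/tween 80/propylene glycol (10:20:2:48) with normal saline. Blood taken 0.083–48 h; serum read by isocratic RP-HPLC (C18, ammonium acetate 0.01M:acetonitrile 35:65), LLOQ 25 ng/ml. n=3; noncompartmental analysis.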

Data set [18] in a line: Tmax in Sprague-Dawley rat at 5 mg/kg, iv by RP-HPLC analysis. Format: ADME, organism-based. To be noted: in vivo. In a few lines: as §3
Data set [19] is described as follows: AUC(last) in Sprague-Dawley rat at 5 mg/kg, iv after 0.083 to 48 hrs by RP-HPLC analysis. Format: ADME, organism-based. The arrangement: dose 5 mg/kg, route intravenous, time 0 - last. The conditions noted are these: in vivo. In a few lines: as §3
A short description of data set [20]: Mean residence time in Sprague-Dawley rat at 5 mg/kg, iv by RP-HPLC analysis. To be noted: in vivo. Format: ADME, organism-based. In a few lines: as §3
A short description of data set [21]: Volume of distribution at steady state in Sprague-Dawley rat at 5 mg/kg, iv after 0.083 to 48 hrs by RP-HPLC analysis. Format: ADME, organism-based. To be noted: in vivo, read-out: Vdss. The essentials: as §3
Data set [22] is described as follows: Clearance in Sprague-Dawley rat at 5 mg/kg, iv after 0.083 to 48 hrs by RP-HPLC analysis. Format: ADME, organism-based. The conditions noted are these: in vivo. In a few lines: as §3

In general, CC50 refers to the concentration giving 50% cytotoxicity. The term IC50 denotes the concentration that inhibits the measured activity by half. By inhibition in vivo is commonly meant the share of the control response that was lost under treatment. The term Cmax denotes the peak of the concentration-time curve. As usually defined, the Tmax is the time at which the peak concentration occurs. One may read the AUC(0-t) as the area under the concentration-time curve up to a stated or last time point. One may read the MRT as the average time that molecules of a dose stay in the body. In general, CL/F refers to clearance divided by bioavailability, as obtained after extravascular dosing. Usually bioavailability stands for the share of a dose that reaches the circulation, judged against a reference dose that is usually intravenous. For orientation: clearance means a measure of how efficiently the substance is removed, as volume per time. Take `COc1ccc(CNC(=O)CN(C(=O)c2cc3ccccc3[nH]2)C(C(=O)NC(C)(C)C)c2ccc(Cl)cc2)cc1` (centres undefined): the CC50 at 72 h amounted to 146 µM in [1] and 140 µM in data set [4]. Besides, the midpoint of inhibition in the data set with Leishmania donovani [2], the IC50, lay at 1.2 µM. Besides, the “Ratio CC50/IC50” value in data set [3] was 121. In addition, the “Ratio IC50” value with Leishmania donovani [5] came out at 7. This compound had an inhibition in vivo at 50 mg/kg/day in the data set on Leishmania donovani [6] of 70%. Also, the Activity result in the data set with Syrian golden hamster was “Non-toxic”; in the data set with Leishmania donovani [7], 49.1%; with Leishmania donovani [8], 56.17%; in the data set with Leishmania donovani [9], 73.3%; in the data set on Leishmania donovani [10] it was 79.07%. Besides, the values for the Cmax in data set [11] and in [17] were 1590 ng/mL and 1390 ng/mL, respectively. Further, the Tmax in data set [12] worked out at 1 h; in data set [18], 4.98 min. For the same compound, the results for the AUC(0-t) in data set [13] and in data set [19] were 27200 ng·h/mL and 7790 ng·h/mL, respectively. Besides, the MRT in [14] was found to be 8.5 h; in data set [20] it was 7.4 h. Further, the Vdss with Rattus norvegicus was 12.8 L/kg. The compound also showed a CL/F in [15] of 25 mL/min/kg. For the same compound, in data set [16], the bioavailability stood at 34.9%. In [21], the Vd came to 4.4 L/kg. In addition, in [22], the clearance is 10 mL/min/kg.
